# Experimental data: ChEMBL document CHEMBL4354867, “Validation and Characterization of Five Distinct Novel Inhibitors of Human Cytomegalovirus” (J Med Chem, 2020)
# Calls of active or inactive are those of the source. The rule behind the calls is not given here.
# Experiments:
# Human betaherpesvirus 5 [1] = experiment: Antiviral activity against HCMV Towne infected in human HFF cells assessed as reduction in plaque formation treated with compound following viral infection and incubated for 8 to 10 days by crystal violet staining based assay; assay type: functional, organism-based; conditions: Human betaherpesvirus 5, strain Towne
# Human betaherpesvirus 5 [2] = experiment: Antiviral activity against GCV-resistant HCMV Towne infected in human HFF cells assessed as reduction in plaque formation treated with compound following viral infection and incubated for 8 to 10 days by crystal violet staining based assay; assay type: functional, organism-based; conditions: Human betaherpesvirus 5, strain Towne
# Human betaherpesvirus 5 [3] = experiment: Antiviral activity against HCMV TB40 infected in human HFF cells assessed as reduction in plaque formation treated with compound following viral infection and incubated for 8 to 10 days by crystal violet staining based assay; assay type: functional, organism-based; conditions: Human betaherpesvirus 5, TB40, HFF
# HFF = experiment: Cytotoxicity against human HFF cells assessed as reduction in cell viability incubated for 72 hrs or 10 days by MTT assay; assay type: cell-based
# In short: (§1)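 MTT assay on uninfected cells exposed to compound for 72 h or 8–10 days, matching the antiviral assay durations. MTT (5 mg/mL stock in PBS) added, then 2–3 h at 37 °C. Formazan absorbance read at 560 nm.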
# Human alphaherpesvirus 1 = experiment: Antiviral activity against HSV 1 infected in African green monkey Vero cells assessed as reduction in plaque formation incubated for 36 hrs by crystal violet staining based assay; assay type: functional, organism-based; conditions: vero
# In short: (§2)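 Plaque reduction in Vero cells: virus adsorbed 60 min, then compound added in a carboxymethylcellulose overlay. Plaques counted after 36 h by crystal violet staining.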
# Human alphaherpesvirus 2 = experiment: Antiviral activity against HSV 2 infected in African green monkey Vero cells assessed as reduction in plaque formation incubated for 36 hrs by crystal violet staining based assay; assay type: functional, organism-based; conditions: vero; in short: as §2
# Human gammaherpesvirus 4 = experiment: Antiviral activity against EBV infected in human AKATA cells assessed as reduction in IgG-induced lytic virus replication measured at 48 hrs post-lytic induction by qRT-PCR analysis; assay type: functional, organism-based
# [4] = Antiviral activity against Mouse Cytomegalovirus Smith (ATCC VR-1399) infected in mouse MEF cells assessed as reduction in plaque formation measured after 3 days by crystal violet staining based assay; assay type: functional, cell-based, Murine cytomegalovirus (strain Smith); conditions: Murid betaherpesvirus 1, ATCC VR-1399, MEF, 72 h; read-out: EC50
# In short: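 Plaque reduction with MCMV Smith in mouse embryonic fibroblasts, with compound in a carboxymethylcellulose overlay. Assay ended at 3 days and plaques counted after crystal violet staining.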
# Human betaherpesvirus 5 [5] = experiment: (§3) Antiviral activity against pp28-luciferase expressing HCMV Towne infected in human HFF cells assessed as reduction in viral replication treated with compound at 24 hrs post viral infection at MOI of 1 PFU/cell and measured after 3 days by luciferase reporter gene assay; assay type: functional, organism-based; conditions: strain Towne
# In short: (§4)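 Time-of-addition in HFFs infected with HCMV Towne (MOI 1). Add-on: compound added at 0, 6, 24 or 48 hpi. Removal: compound added right after infection and washed out after 0, 6, 24 or 48 h. Luciferase read at 72 hpi.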
# Human betaherpesvirus 5 [6] = experiment: as §3, with “immediately after” for “at 24 hrs post”, “PFU/cell followed by compound washout after 6 hrs” for “PFU/cell”; assay type: functional; conditions: strain Towne; in short: as §4
# Human betaherpesvirus 5 [7] = experiment: Antiviral activity against HCMV Towne infected in human HFF cells assessed as reduction in plaque formation treated with compound following viral infection at MOI of 1 PFU/cell and measured at 10 days post-infection in presence of letermovir by crystal violet staining based assay; assay type: functional, organism-based; conditions: Human betaherpesvirus 5, strain Towne, 240 h
# Human betaherpesvirus 5 [8] = experiment: Antiviral activity against HCMV TB40 infected in human HFF cells assessed as reduction in plaque formation treated with compound following viral infection at MOI of 100 PFU/wells measured at 10 days post-infection in presence of GCV by crystal violet staining based assay; assay type: functional, organism-based; conditions: Human betaherpesvirus 5, TB40, HFF, 240 h
# In short: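 HFFs were infected at about 100 plaques/well and adsorbed for 90 min. They were then overlaid with DMEM containing 0.5% carboxymethylcellulose, 4% FBS and drugs, and incubated at 37 °C. A dose-response of each drug alone gave its EC₅₀. Combinations started at twice each EC₅₀, followed by two-fold serial dilutions. Plaques were counted after crystal violet staining. The Bliss coefficient is observed over expected fold inhibition (>1 synergy, <1 antagonism, =1 additive).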
# MEF = experiment: Cytotoxicity against mouse MEF cells assessed as reduction in cell viability at >=10 uM incubated for 72 hrs or 8 to 10 days by MTT assay; assay type: cell-based; in short: as §1
# Human betaherpesvirus 5 [9] = experiment: Antiviral activity against pp28-luciferase harboring UL97 C607Y mutant expressing GCV-resistant HCMV Towne infected in human HFF cells assessed as reduction in viral replication at 0.5 to 3 uM treated with compound following viral infection at MOI of 0.1 PFU/cell and measured at 72 hrs post infection by luciferase reporter gene assay; assay type: functional, organism-based; conditions: strain Towne
# In short: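 HFFs infected with GCV-resistant pp28-luciferase Towne (MOI 0.1), then treated with a compound dilution series. Luciferase, driven by the UL99 late promoter, read in cell lysates at 72 hpi. Data are mean ± SD of triplicates from a single experiment.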
# Human betaherpesvirus 5 [10] = experiment: Antiviral activity against HCMV TB40 infected in human HFF cells assessed as reduction in plaque formation at 0.5 to 3 uM treated with compound following viral infection at […] measured after 8 days by crystal violet staining analysis; assay type: functional, organism-based
# In short: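 HFFs (2 × 10⁵/well) infected with HCMV TB40 at about 100 plaques/well for 90 min. Inoculum removed, then DMEM with 0.5% CMC, 4% FBS and compound added. Incubated at 37 °C; plaques stained with crystal violet and counted at 8 dpi. Experiment repeated three times; one representative shown.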
# Human betaherpesvirus 5 [11] = experiment: Inhibition of viral protein expression in HCMV Towne infected in human HFF cells assessed as reduction in IE2 expression at 1 to 10 uM treated with compound following viral infection at MOI of 1 PFU/cell measured at 72 hrs post infection by Western blot analysis; assay type: functional, organism-based; conditions: strain Towne
# In short: (§5)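 HFFs infected with HCMV Towne (MOI 1), then treated with compound. Lysates taken at 72 hpi, equal protein loaded on 8–10% Tris-glycine SDS-PAGE and transferred to PVDF. Primary antibodies overnight at 4 °C, HRP secondary, chemiluminescent detection; β-actin as loading control.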
# Human betaherpesvirus 5 [12] = experiment: Inhibition of viral protein expression in HCMV Towne infected in human HFF cells assessed as reduction in IE1 expression at 1 to 10 uM treated with compound following viral infection at MOI of 1 PFU/cell measured at 72 hrs post infection by Western blot analysis; assay type: functional, organism-based; conditions: strain Towne; in short: as §5
# Human betaherpesvirus 5 [13] = experiment: Antiviral activity against HCMV Towne infected in human HFF cells assessed as reduction in viral DNA replication at 3 uM treated with compound following viral infection at MOI of 0.1 PFU/cell by US17 real time PCR analysis; assay type: functional, organism-based; conditions: strain Towne
# In short: (§6)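 At set time points supernatants were harvested and cells lysed for DNA. Cell-associated viral DNA and supernatant viral DNA quantified by real-time PCR targeting a 151-bp conserved US17 region.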
# Human betaherpesvirus 5 [14] = experiment: Antiviral activity against HCMV Towne infected in human HFF cells assessed as reduction in viral DNA yields in the supernatant at 3 uM treated with compound following viral infection at MOI of 0.1 PFU/cell by US17 real time PCR analysis; assay type: functional, organism-based; conditions: strain Towne; in short: as §6
smiles,measurement,setting,value
CC(C)NC(=O)C1CCN(C(=O)c2cc3sccc3n2Cc2ccc(Cl)cc2)CC1,EC50,Human betaherpesvirus 5 [1],4.61 µM
same,EC50,Human betaherpesvirus 5 [2],1.4 µM
same,EC50,Human betaherpesvirus 5 [3],1.18 µM
same,CC50,HFF,> 200 µM
same,EC50,Human alphaherpesvirus 1,Not Active
same,EC50,Human alphaherpesvirus 2,Not Active
same,EC50,Human gammaherpesvirus 4,Not Active
same,EC50,[4],1 µM
same,Activity,Human betaherpesvirus 5 [5],inactive
same,Activity,Human betaherpesvirus 5 [6],Active
same,EC50,Human betaherpesvirus 5 [7],3.19 µM
same,EC50,Human betaherpesvirus 5 [8],1.51 µM
same,Activity,MEF,Toxic
same,Activity,Human betaherpesvirus 5 [9],Active
same,Activity,Human betaherpesvirus 5 [10],Active
same,inhibition,Human betaherpesvirus 5 [11],Active
same,inhibition,Human betaherpesvirus 5 [12],Active
same,Activity,Human betaherpesvirus 5 [13],Active
same,Activity,Human betaherpesvirus 5 [14],Active
